Results reported in ChEMBL document CHEMBL3272018, “Synthesis of aziridinylallylaminophosphine oxides and sulfides as potential adjuvant cancer chemotherapeutic agents” (J Med Chem, 1976).
Active and inactive are the calls of the source. No cut-off for these calls is given here.

How the values were obtained:
[1] = test system: W256; test: Antitumor activity against rat Walker 256 cells intramuscularly allografted in rat assessed as survival rate at 0.23 mg/kg, qd administered for 5 days; format: functional, organism-based; set-up: dose 0.23 mg/kg
Outline: (§1)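 Rats bearing Walker 256 carcinoma as a solid tumor; lines 1-8 use a cytoxan-resistant Walker 256 subline. Dosed once daily for 5 days. Treated (T) and untreated control (C) groups are compared, and the response is given as T/C percentage, reflecting increase in survival time. Host weight change is the average weight change of the test group minus that of the controls, in grams.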

[2] = test system: W256; test: Antitumor activity against rat Walker 256 cells intramuscularly allografted in rat assessed as tumor growth inhibition; format: functional; conditions: W256, im
Outline: (§2)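 Dosed once daily for 5 days. Response is tumor progression in treated (T) versus untreated control (C) animals, expressed as T/C percentage. Host weight change is reported as the average net weight change of the test group minus that of the controls, in grams.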

[3] = test system: W256; test: Antitumor activity against rat Walker 256 cells intramuscularly allografted in rat assessed as tumor growth inhibition at 0.47 mg/kg, qd administered for 5 days relative to control; format: functional; conditions: W256, im, 120 h, route intramuscular, read-out: TGI; outline: as §2
[4] = test system: Rattus norvegicus; test: Toxicity in rat allografted with rat Walker 256 cells intramuscularly assessed as change in body weight at 0.47 mg/kg, qd administered for 5 days; format: organism-based; set-up: dose 0.47 mg/kg, route intramuscular; conditions: in vivo, im, 120 h
Outline: (§3)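 Walker 256 carcinoma solid-tumour system in rats (parent line, or the line resistant to cytoxan). Dosing was one injection per day for 5 days. Toxicity was taken as the average net body-weight change of the treated group minus the average net weight change of the untreated tumour-bearing controls, in grams.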

[5] = Therapeutic index, ratio of LD50 for rat allografted with rat Walker 256 cells to ED10 for antitumor activity against rat Walker 256 cells intramuscularly allografted in rat; format: cell-based; conditions: read-out: TI
Outline: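 Therapeutic index is LD50/ED10 in the Walker 256 solid tumour system. ED10 is the dose giving a 10% tumour weight reduction, with values extrapolated from dose-response data.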

[6] = Toxicity in rat allografted with rat Walker 256 cells intramuscularly; format: organism-based
[7] = test system: W256; test: Antitumor activity against rat Walker 256 cells intramuscularly allografted in rat assessed as survival rate at 0.47 mg/kg, qd administered for 5 days; format: functional, organism-based; set-up: dose 0.47 mg/kg; outline: as §1
[8] = test system: W256; test: Antitumor activity against rat Walker 256 cells intramuscularly allografted in rat assessed as tumor growth inhibition at 3.12 mg/kg, qd administered for 5 days relative to control; format: functional; conditions: W256, im, 120 h, route intramuscular, read-out: TGI
Outline: (§4)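 Walker 256 carcinoma grown as a solid tumour in rats, with one injection daily for 5 days. Response is given as T/C %, the treated-group measure over the untreated-control tumour measure; a smaller value means more activity. Host toxicity is the mean net weight change of treated minus control animals, in grams.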

[9] = test system: Rattus norvegicus; test: Toxicity in rat allografted with rat Walker 256 cells intramuscularly assessed as change in body weight at 0.23 mg/kg, qd administered for 5 days; format: organism-based; set-up: dose 0.23 mg/kg, route intramuscular; conditions: in vivo, im, 120 h; outline: as §3
[10] = test system: W256; test: Antitumor activity against rat Walker 256 cells intramuscularly allografted in rat assessed as tumor growth inhibition at 0.23 mg/kg, qd administered for 5 days relative to control; format: functional; conditions: W256, im, 120 h, route intramuscular, read-out: TGI; outline: as §2
[11] = test system: W256; test: Antitumor activity against rat Walker 256 cells intramuscularly allografted in rat assessed as tumor growth inhibition at 1.56 mg/kg, qd administered for 5 days relative to control; format: functional; conditions: W256, im, 120 h, route intramuscular, read-out: TGI; outline: as §2
[12] = test system: Rattus norvegicus; test: Toxicity in rat allografted with rat Walker 256 cells intramuscularly assessed as change in body weight at 0.78 mg/kg, qd administered for 5 days; format: organism-based; set-up: dose 0.78 mg/kg, route intramuscular; conditions: in vivo, im, 120 h; outline: as §3
[13] = test system: W256; test: Antitumor activity against rat Walker 256 cells intramuscularly allografted in rat assessed as tumor incidence at 12 mg/kg administered as single dose; format: functional, organism-based; set-up: dose 12 mg/kg
Outline: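 Walker 256 solid tumour in rats, given one injection at 12.0 mg/kg. Tumours and toxic deaths were recorded at sacrifice.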

[14] = test system: W256; test: Antitumor activity against rat Walker 256 cells intramuscularly allografted in rat assessed as tumor growth inhibition at 6.25 mg/kg, qd administered for 5 days relative to control; format: functional; conditions: W256, im, 120 h, route intramuscular, read-out: TGI; outline: as §4
[15] = test system: W256; test: Antitumor activity against rat Walker 256 cells intramuscularly allografted in rat assessed as survival rate at 1.56 mg/kg, qd administered for 5 days; format: functional, organism-based; set-up: dose 1.56 mg/kg; outline: as §1
[16] = test system: Rattus norvegicus; test: Toxicity in rat allografted with rat Walker 256 cells intramuscularly assessed as change in body weight at 3.12 mg/kg, qd administered for 5 days; format: organism-based; set-up: dose 3.12 mg/kg, route intramuscular; conditions: in vivo, im, 120 h; outline: as §3
[17] = test system: W256; test: Antitumor activity against rat Walker 256 cells intramuscularly allografted in rat assessed as survival rate at 3.12 mg/kg, qd administered for 5 days; format: functional, organism-based; set-up: dose 3.12 mg/kg; outline: as §1
[18] = test system: Rattus norvegicus; test: Toxicity in rat allografted with rat Walker 256 cells intramuscularly assessed as change in body weight at 1.56 mg/kg, qd administered for 5 days; format: organism-based; set-up: dose 1.56 mg/kg, route intramuscular; conditions: in vivo, im, 120 h; outline: as §3
[19] = test system: W256; test: Antitumor activity against rat Walker 256 cells intramuscularly allografted in rat assessed as tumor growth inhibition at 0.78 mg/kg, qd administered for 5 days relative to control; format: functional; conditions: W256, im, 120 h, route intramuscular, read-out: TGI; outline: as §2
[20] = test system: Rattus norvegicus; test: Toxicity in rat allografted with rat Walker 256 cells intramuscularly assessed as change in body weight at 6.25 mg/kg, qd administered for 5 days; format: organism-based; set-up: dose 6.25 mg/kg, route intramuscular; conditions: in vivo, im, 120 h; outline: as §3
[21] = test system: Rattus norvegicus; test: Toxicity in rat allografted with rat Walker 256 cells intramuscularly assessed as mortality at 12 mg/kg administered as single dose; format: organism-based; set-up: dose 12 mg/kg, route intramuscular; conditions: in vivo, im
Outline: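 Walker 256 solid-tumour system in rats. A single dose level of 12.0 mg/kg was given as one injection. Toxic deaths were recorded, and tumour presence was checked when the animals were sacrificed.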

[22] = test system: W256; test: Antitumor activity against rat Walker 256 cells intramuscularly allografted in rat assessed as survival rate at 6.25 mg/kg, qd administered for 5 days; format: functional, organism-based; set-up: dose 6.25 mg/kg; outline: as §1
[23] = test system: W256; test: Antitumor activity against rat Walker 256 cells intramuscularly allografted in rat assessed as survival rate at 0.78 mg/kg, qd administered for 5 days; format: functional, organism-based; set-up: dose 0.78 mg/kg; outline: as §1

Which Activity [1] does the source give for C=CCN(CC=C)P(=O)(N(CC=C)CC=C)N1CC1C (stereo not drawn) here?
The Activity was “Active”.

And the ED10 [2]?
Its ED10 is 0.62 mg/kg.

And the inhibition in vivo at 0.47 mg/kg [3]?
The inhibition in vivo at 0.47 mg/kg was 2%.

And the Activity [4]?
The Activity was -15 g.

And the selectivity ratio [5]?
Its selectivity ratio is 125.

And the LD50 [6]?
The LD50 was 75 mg/kg.

And the Activity [7]?
Its Activity is “Active”.

What about the inhibition in vivo at 3.12 mg/kg [8] of the same compound?
Its inhibition in vivo at 3.12 mg/kg is 1%.

What about the Activity [9] of the same compound?
Its Activity is -3 g.

What about the inhibition in vivo at 0.23 mg/kg [10] of the same compound?
The inhibition in vivo at 0.23 mg/kg was 33%.

And the inhibition in vivo at 1.56 mg/kg [11]?
Its inhibition in vivo at 1.56 mg/kg is 2%.

What about the Activity [12] of the same compound?
Its Activity is -8 g.

What about the Activity [13] of the same compound?
Its Activity is “Active”.

And the inhibition in vivo at 6.25 mg/kg [14]?
The inhibition in vivo at 6.25 mg/kg was 3%.

And the Activity [15]?
Its Activity is “Active”.

What about the Activity [16] of the same compound?
The Activity was -15 g.

What about the Activity [17] of the same compound?
Its Activity is “Active”.

And the Activity [18]?
The Activity was -22 g.

And the inhibition in vivo at 0.78 mg/kg [19]?
Its inhibition in vivo at 0.78 mg/kg is 4%.

What about the Activity [20] of the same compound?
Its Activity is -28 g.

What about the Activity [21] of the same compound?
The Activity was “Non-toxic”.

And the Activity [22]?
The Activity was “Active”.

What about the Activity [23] of the same compound?
Its Activity is “Active”.
